In ChEMBL document CHEMBL4145685, “Development of Second-Generation CDK2 Inhibitors for the Prevention of Cisplatin-Induced Hearing Loss” (J Med Chem, 2018):
Values after ≈ are worked out from the molar mass of the structure shown. Active and inactive are the calls of the source.

How the values were obtained:
[1] = Protection against cisplatin-induced cell death in neonatal mouse HEI-OC1 cells assessed as reduction in caspase-3/7 activity; type: functional
[2] = molecular target: CDK2/Cyclin A2 (Homo sapiens, UniProt P24941); experiment: Inhibition of C-terminal His6-tagged human full length CDK2/N-terminal GST-tagged human full length Cyclin A using histone H1 and [gamma-32P]-ATP incubated for 30 mins by phosphorimage based assay; type: protein-complex assay
[3] = system: Spiral organ of cochlea; experiment: Protection against cisplatin-induced toxicity in P3 mouse cochlear explants assessed as increase in outer hair cell count incubated for 24 hrs by phalloidin staining based confocal microscopy; type: functional, tissue-based
[4] = system: Mus musculus; experiment: (§1) Protection against cisplatin-induced ototoxicity in adult FVB mouse assessed as reduction in auditory brainstem response threshold elevation by measuring ABR threshold shits at 32 kHz dosed at 50 uM administered to each left ear by transtympanic injection dosed 1 hr before cisplatin injection and measured after 15 days; type: functional
Procedure, shortened: (§2)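 P30 FVB mice under isoflurane got a single 5 μL transtympanic injection (50 μM in saline with 0.5% DMSO, or vehicle) into the left ear. Cisplatin was given i.p. 1 h later. Closed-field left-ear ABR thresholds were taken before treatment and at day 15. Shift is post minus pre. Mice losing <10% bodyweight were excluded. Mean ± SEM, paired 2-tailed t-test.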

[5] = molecular target: Glycogen synthase kinase-3 beta (Homo sapiens) (UniProt P49841); experiment: Inhibition of human full length GSK3beta expressed in mammalian expression system at 1 uM
Glycogen synthase kinase-3 beta (Homo sapiens), sequence (P49841 whole entry, looked up): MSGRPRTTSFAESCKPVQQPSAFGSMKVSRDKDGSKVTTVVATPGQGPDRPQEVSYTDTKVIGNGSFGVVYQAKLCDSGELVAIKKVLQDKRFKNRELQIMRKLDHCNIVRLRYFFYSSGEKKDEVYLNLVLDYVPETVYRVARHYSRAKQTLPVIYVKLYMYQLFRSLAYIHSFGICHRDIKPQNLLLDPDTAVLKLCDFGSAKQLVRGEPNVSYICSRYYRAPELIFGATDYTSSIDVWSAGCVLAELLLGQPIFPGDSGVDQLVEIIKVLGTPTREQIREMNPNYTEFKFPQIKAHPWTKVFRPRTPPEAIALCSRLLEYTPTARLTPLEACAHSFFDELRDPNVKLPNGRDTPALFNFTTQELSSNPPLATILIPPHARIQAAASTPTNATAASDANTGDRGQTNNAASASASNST
Procedure, shortened: (§3)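 Competition binding screen at 1 μM over a 468-kinase panel. Kinases were T7-phage-tagged (grown in E. coli BL21-derived host) or produced in HEK-293 cells with DNA tags. They bound to immobilized biotinylated ligand beads with compound for 1 h at room temperature in SeaBlock/PBS/Tween/DTT buffer. Eluted kinase was quantified by qPCR.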

[6] = system: Mus musculus; experiment: Toxicity in adult FVB mouse at 2 to 50 uM dosed to each left ear by transtympanic injection after 15 days; type: organism-based; details: in vivo, other, 360 h
Procedure, shortened: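 Adult FVB mice, blinded and randomized, received transtympanic left-ear 2, 10 or 50 μM compound or vehicle (PBS + 0.5% DMSO, 5 μL). Dosing was a single injection, or two injections 24 h apart in one series. Three to four mice per group. ABRs were recorded at 8, 16, 32 kHz after 15 days.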

[7] = system: Mus musculus; experiment: Protection against cisplatin-induced ototoxicity in adult FVB mouse assessed as reduction in outer hair cell loss in middle basal turn at 32 kHz dosed at 50 uM administered to each left ear by transtympanic injection dosed 1 hr before cisplatin injection and measured after 15 days; type: functional, organism-based
Procedure, shortened: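 After day-15 ABR, cochleae were harvested from transtympanically dosed, cisplatin-treated adult FVB mice. Organ of Corti was stained with phalloidin, anti-parvalbumin and DAPI. OHCs were counted per 160 μm in the 32-kHz (middle basal turn) region. Mean ± SEM, paired 2-tailed t-test.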

[8] = molecular target: Cyclin-dependent kinase 7 (Homo sapiens) (UniProt P50613); experiment: Inhibition of human full length CDK7 expressed in mammalian expression system at 1 uM; procedure, shortened: as §3
Cyclin-dependent kinase 7 (Homo sapiens), sequence (P50613 whole entry): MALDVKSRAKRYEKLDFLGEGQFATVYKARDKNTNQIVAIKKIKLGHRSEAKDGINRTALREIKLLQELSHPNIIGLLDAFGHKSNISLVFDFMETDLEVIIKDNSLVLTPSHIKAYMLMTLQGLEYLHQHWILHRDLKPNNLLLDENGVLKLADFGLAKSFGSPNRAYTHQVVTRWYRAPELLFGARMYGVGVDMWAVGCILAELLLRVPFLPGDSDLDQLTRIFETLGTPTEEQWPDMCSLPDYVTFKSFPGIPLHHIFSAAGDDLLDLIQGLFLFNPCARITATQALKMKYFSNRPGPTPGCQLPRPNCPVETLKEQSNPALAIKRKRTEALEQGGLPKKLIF

[9] = molecular target: Glycogen synthase kinase-3 alpha (Homo sapiens) (UniProt P49840); experiment: Inhibition of human full length GSK3alpha expressed in bacterial expression system at 1 uM; procedure, shortened: as §3
Glycogen synthase kinase-3 alpha (Homo sapiens), sequence (P49840 2-483 limits assumed): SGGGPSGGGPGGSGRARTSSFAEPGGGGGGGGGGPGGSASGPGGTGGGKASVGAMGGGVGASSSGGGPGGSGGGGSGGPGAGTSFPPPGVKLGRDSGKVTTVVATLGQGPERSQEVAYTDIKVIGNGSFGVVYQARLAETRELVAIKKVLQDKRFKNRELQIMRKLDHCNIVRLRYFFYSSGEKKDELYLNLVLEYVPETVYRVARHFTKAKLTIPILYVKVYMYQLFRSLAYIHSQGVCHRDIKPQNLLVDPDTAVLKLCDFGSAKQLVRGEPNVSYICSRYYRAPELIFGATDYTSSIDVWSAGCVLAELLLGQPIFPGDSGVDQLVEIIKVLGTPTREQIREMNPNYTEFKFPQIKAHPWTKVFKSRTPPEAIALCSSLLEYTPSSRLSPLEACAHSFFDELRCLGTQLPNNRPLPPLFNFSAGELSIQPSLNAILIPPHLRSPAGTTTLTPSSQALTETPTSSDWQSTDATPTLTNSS

[10] = system: Mus musculus; experiment: Protection against cisplatin-induced ototoxicity in adult FVB mouse assessed as hearing thresholds at 32 kHz dosed at 50 uM administered to each left ear by transtympanic injection dosed 1 hr before cisplatin injection and measured after 15 days; type: functional, organism-based
Procedure, shortened: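 P30 FVB mice under isoflurane received 5 μL compound in PBS + 0.5% DMSO into the left ear by transtympanic 33-gauge cannula; vehicle controls matched. Cisplatin i.p. 1 h later; one regimen added a second injection 24 h after cisplatin. Left-ear closed-field ABR thresholds at 8, 16, 32 kHz were taken before treatment and at day 15. Threshold shift is reported as mean ± SEM, paired 2-tailed t-test. Mice losing <10% bodyweight were excluded.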

[11] = Solubility of the compound in citrate phosphate buffered saline incubated for 18 hrs by UV spectroscopy; type: physicochemical; details: buffer
Procedure, shortened: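 A 10 mM DMSO stock was diluted into buffer and held 18 h at room temperature. It was then filtered and mixed 1:1 with 1-propanol. UV spectrum (250–500 nm) AUC was compared with a reference of stock in 1-propanol/isotonic citrate PBS. Triplicate.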

[12] = system: Spiral organ of cochlea; experiment: Protection against cisplatin-induced toxicity in P3 mouse cochlear explants assessed as increase in outer hair cell count at 100 to 500 nM incubated for 24 hrs by phalloidin staining based confocal microscopy; type: functional, tissue-based
Procedure, shortened: (§4)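 P3 FVB mouse cochleae were cultured on filters in DMEM with 1% FBS and 50 μg/mL ampicillin, 37 °C, 5% CO2, for 1 d. They were pretreated with compound 1 h, then given cisplatin 150 μM plus compound for 1 d. Fixed in 4% PFA, phalloidin-stained, confocal imaged. OHCs counted per 160 μm; medium-only = full protection, cisplatin-only = none.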

[13] = system: Spiral organ of cochlea; experiment: Protection against cisplatin-induced toxicity in P3 mouse cochlear explants assessed as increase in outer hair cell count at 150 nM incubated for 24 hrs by phalloidin staining based confocal microscopy; type: functional, tissue-based; procedure, shortened: as §4
[14] = system: Mus musculus; experiment: as §1, with “16” for “32”; type: functional; procedure, shortened: as §2
[15] = Mus musculus, HEI-OC1, read-out: EC50

Row | SMILES | EC50 [1, 15] [µM] | EC50 [1] | also measured
1 | CCn1cc(NC(=O)c2ccc(COCC(F)(F)F)cc2)c(C(=O)NCC(C)C)n1 | 6.75 |  | IC50 [2]: > 10 µM
2 | Cn1cc(NC(=O)c2c(Cl)cccc2Cl)c(C(=O)NC2CCN(C(=O)c3c(Cl)cccc3Cl)CC2)n1 | > 49.4 |  | IC50 [2]: > 10 µM
3 | NS(=O)(=O)c1ccc(N/N=C2\C(=O)Nc3ccc(Br)cc32)cc1 | 0.127 |  | EC50 [3]: 1 µM
4 | CNC(=O)c1nn(C)cc1NC(=O)c1ccccc1Cl |  | Not Active | 
5 | COc1ccc2c(c1)/C(=C/c1cnc[nH]1)C(=O)N2 [SU-9516] | 1.59 |  | EC50 [3]: 6 µM
6 | CN[C@@H]1CCN(C(=O)c2ccc(Nc3ncc(F)c(-c4cnc(C)n4C(C)C)n3)cc2)C1 |  | Not Active | 
7 | Cn1ncc(NC(=O)c2ccccc2Cl)c1C(=O)N1CCCCC1 |  | Not Active | 
8 | O=C(NC1CCNCC1)c1n[nH]cc1NC(=O)c1c(F)cccc1F | 22.5 |  | 
9 | CC(C)CNC(=O)c1c(NC(=O)c2ccc(COCC(F)(F)C(F)F)cc2)cnn1C |  | Not Active | 
10 | O=C(NC1CCNCC1)c1n[nH]cc1NC(=O)c1c(F)cc(F)cc1F | > 30.9 |  | 
11 | CCCNC(=O)c1c(NC(=O)c2ccccc2Cl)cnn1C |  | Not Active | 
12 | CCn1cc(NC(=O)c2ccccc2Cl)c(C(=O)NCC(C)C)n1 |  | Not Active | 
13 | Cc1ccc(-c2ccnc(NCC(C)n3nc(C)cc3C)n2)c(C)n1 (configuration not stated) |  | Not Active | 
14 | COc1cccc(F)c1C(=O)Nc1c[nH]nc1C(=O)NC1CCNCC1 | > 37.2 |  | 
15 | O=C(NC1CCCCC1)c1n[nH]cc1NC(=O)c1c(F)cccc1F | > 27.3 |  | 
16 | O=C(Nc1c[nH]nc1C(=O)Nc1ccc(F)cc1)c1ccccc1 | > 33.2 |  | 
17 | Cc1cc(Br)ccc1C(=O)Nc1c(C(N)=O)n[nH]c1C |  | Not Active | 
18 | N#Cc1ccc2c(c1)/C(=C1/C=CC(CN3CCOCC3)=CN1)C(=O)N2 | 3.63 |  | EC50 [3]: 15 µM
19 | CCCNC(=O)c1c(NC(=O)c2cc(S(=O)(=O)N(C)C)c(Cl)cc2Cl)cnn1C |  | Not Active | 
20 | Cc1ncc(-c2ccnc(Nc3ccc(S(C)(=O)=O)cc3)n2)n1C(C)C [AZD-5438] |  |  | Activity [4]: 14 dB; inhibition [5]: Active; Activity [6]: Non-Toxic; Activity [7]: Active; inhibition [8]: Active; inhibition [9]: Active; Activity [10]: Active; solubility [11]: 68.8 µM (≈ 25.6 µg/mL)
21 | O=C(NC1CCNCC1)c1n[nH]cc1NC(=O)c1c(Cl)cccc1Cl |  |  | inhibition [5]: Active; inhibition [8]: Active; Activity [12]: inactive; inhibition [9]: Active
22 | NS(=O)(=O)c1ccc(CCNc2nccc(-c3ccccn3)n2)cc1 |  | Not Active | 
23 | O=C(N[C@H]1CCCNC1)c1n[nH]cc1NC(=O)c1c(F)cccc1F | > 37.9 |  | 
24 | c1ccc(Nc2nccc(-c3ccccn3)n2)cc1 |  | Not Active | 
25 | O=C(Nc1ccc(F)cc1)c1n[nH]cc1NC(=O)C1CCCCC1 | > 32.2 |  | 
26 | Cn1cc(NC(=O)c2ccc(Cl)cc2Cl)c(C(=O)NCCc2ccco2)n1 |  | Not Active | 

Row | SMILES | EC50 [1, 15] [µM] | EC50 [1] | also measured
27 | O=C(Nc1ccc(F)cc1)c1n[nH]cc1NC(=O)c1c(F)cccc1F |  |  | Activity [13]: inactive
28 | CC[C@H](CO)Nc1nc(NCc2ccccc2O)c2ncn(C(C)C)c2n1 [OLOMOUCINE II] | 0.595 |  | EC50 [3]: 3 µM
29 | O=C(N[C@H]1CC[C@H](O)CC1)c1n[nH]cc1NC(=O)c1c(F)cccc1F |  |  | inhibition [5]: Active; Activity [6]: Non-Toxic; Activity [7]: inactive; inhibition [8]: Active; Activity [13]: Active; Activity [14]: 10 dB; inhibition [9]: Active
30 | CCn1cc(NC(=O)c2ccc(Cl)cc2Cl)c(C(=O)Nc2ccccc2)n1 | 31.1 |  | IC50 [2]: > 10 µM
31 | O=C1Cc2c([nH]c3ccc(Br)cc23)-c2ccccc2N1 [KENPAULLONE] | 0.349 |  | inhibition [5]: Active; inhibition [8]: Active; EC50 [3]: 0.15 µM; inhibition [9]: Active
32 | N[C@H]1CC[C@H](NC(=O)c2n[nH]cc2NC(=O)c2c(F)cccc2F)CC1 | > 33.5 |  | 
33 | NS(=O)(=O)c1ccc(CNc2nccc(-c3ccccn3)n2)cc1 |  | Not Active | 
34 | Cc1[nH]nc(C(N)=O)c1NC(=O)c1ccc(OCC2CC2)cc1 |  | Not Active | 
35 | CCn1ccnc1CN(C)c1nccc(-c2ccc(C)nc2C)n1 |  | Not Active | 
36 | Cc1ccc(C(=O)Nc2c(C(=O)N(C)C)nn(C)c2C)cc1 |  | Not Active | 
37 | O=C(Cc1ccccc1)Nc1c[nH]nc1C(=O)Nc1ccc(F)cc1 | > 32.7 |  | 
38 | Cc1[nH]nc(C(N)=O)c1NC(=O)c1cc(F)cc(Br)c1 |  | Not Active | 
39 | Cc1[nH]nc(C(N)=O)c1NC(=O)C(C)NC(=O)c1ccc(Cl)cc1 (configuration not stated) |  | Not Active | 
40 | CCn1cc(NC(=O)c2c(F)cccc2F)c(C(=O)NCC(C)C)n1 |  | Not Active | 
41 | CCCNC(=O)c1c(NC(=O)c2ccc(Cl)cc2Cl)cnn1C |  | Not Active | 
42 | CN(Cc1nccn1Cc1ccccc1)c1nccc(-c2ccccn2)n1 |  | Not Active | 
43 | Cn1ncc(NC(=O)c2ccc(Cl)cc2Cl)c1C(=O)NCc1ccco1 |  | Not Active | 
44 | O=C(NC1CCN(C(=O)c2c(Cl)cccc2Cl)CC1)c1n[nH]cc1NC(=O)c1c(Cl)cccc1Cl | 0.459 |  | IC50 [2]: 0.76 µM; Activity [13]: inactive
45 | Cc1[nH]nc(C(N)=O)c1NC(=O)c1cc(F)c(F)c(F)c1 |  | Not Active | 
46 | CCCNC(=O)c1c(NC(=O)c2cc(S(=O)(=O)N3CCCC3)c(Cl)cc2Cl)cnn1C |  | Not Active | 
47 | Cn1ncc(NC(=O)c2n[nH]cc2Cl)c1C(=O)N1CCCCC1 |  | Not Active | 
48 | Cc1nc(-c2ccnc(N)n2)cn1Cc1c(Cl)cccc1Cl |  | Not Active | 
49 | CCn1cc(NC(=O)c2ccc(Cn3cc(Cl)cn3)cc2)c(C(=O)NC2CCCC2)n1 | 5.04 |  | IC50 [2]: > 10 µM
50 | O=C(NCC1CC1)c1n[nH]cc1NC(=O)c1c(F)cccc1F | 0.044 |  | Activity [13]: inactive
51 | CCC(Nc1nccc(-c2ccccn2)n1)c1ccc(S(C)(=O)=O)cc1 (configuration not stated) |  | Not Active | 
